# Test results reported in PubChem BioAssay.
# Calls of active or inactive are those of the source.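 The calls were made as follows, unless noted: active = current rise at least 3 SD above the untreated control mean in each of two repeat wells; inactive = the rest.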
# Assays:
# [1] = nonspecific flux increase, KCNQ1-free cells – parental CHO cells, counter-screen for KCNQ1 potentiator project (AID 493006;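 active = duplicate-averaged activation above buffer control mean plus 5 SD of those controls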); conditions: parental CHO-K1 cells, FluxOR thallium flux, at 10 µM; stronger effect = higher value
# How it was run: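 Assay system: Untransfected host CHO-K1 cells with FluxOR thallium dye | Probe or stimulus: Potassium/thallium depolarization pulse | Schedule: Overnight 37 °C plating, 90 min RT dye, 20 min compound | Detection: Kinetic thallium-flux fluorescence | Read-out: Max-minus-min fluorescence over baseline, percent of buffer-to-R-L3 span | Benchmarks: Low control buffer, high control R-L3 activator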
# [2] = target: Potassium voltage-gated channel subfamily KQT member 1 (Homo sapiens) (UniProt P51787); test: enhancement of KCNQ1 channel thallium flux – FluxOR thallium flux, CHO cells, duplicates, confirmation (AID 493007;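 active = potentiation averaged over duplicate wells exceeding buffer-only control mean by more than 3 SD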;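 as to outcome: cells depolarized by a potassium plus thallium sulfate stimulus after compound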); conditions: KCNQ1 cell line, FluxOR thallium flux fluorescence, at 10 µM; stronger effect = higher value, % of reference activator effect, buffer zero
# How it was run: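 Material: KCNQ1-expressing CHO cell line; Incubation: FluxOR dye loading 90 min, compound exposure 20 min, room temperature; Detection: FluxOR Tl+ flux fluorescence, 10 s baseline plus 110 s recording; Read-out: percent activation between buffer and R-L3 responses; Control set: buffer-only wells as 0% and R-L3 activator as 100%; Replication: duplicate wells per compound.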
# [3] = target: Potassium voltage-gated channel subfamily KQT member 2 (Rattus norvegicus) (UniProt O88943); test: KCNQ2 thallium flux enhancement – KCNQ2-CHO-K1 cells, selectivity assay for KCNQ1 potentiator project (AID 493009;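 active = mean duplicate potentiation above the buffer control mean plus 5 SD of buffer wells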;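 also: assay conditions were tuned for KCNQ1 rather than KCNQ2 modulators; signal is max minus min fluorescence divided by baseline after thallium stimulus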); conditions: FluxOR thallium flux fluorescence, at 10 µM; stronger effect = higher value, scaled: buffer 0, activator control 100
# [4] = target: Potassium voltage-gated channel subfamily KQT member 1 (Homo sapiens) (UniProt P51787); test: KCNQ1 activators by electrophysiology – IonWorks patch clamp, KCNQ1-CHO cells, orthogonal assay for KCNQ1 potentiator project, confirmation (AID 493184); conditions: automated patch clamp current, at 10 µM; stronger effect = higher value
# How it was run: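 assay system = KCNQ1-expressing CHO cells | medium = external bath solution at pH 7.4 | probe or stimulus = 2,000 ms depolarization, -90 to +40 mV | compound dosing = 10 µM final, single point | measured by = automated voltage clamp, amphotericin B perforated patch | measure = percent current increase versus pre-compound level | replication = duplicates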
# Potassium voltage-gated channel subfamily KQT member 1 (Homo sapiens), sequence (P51787 whole entry, looked up): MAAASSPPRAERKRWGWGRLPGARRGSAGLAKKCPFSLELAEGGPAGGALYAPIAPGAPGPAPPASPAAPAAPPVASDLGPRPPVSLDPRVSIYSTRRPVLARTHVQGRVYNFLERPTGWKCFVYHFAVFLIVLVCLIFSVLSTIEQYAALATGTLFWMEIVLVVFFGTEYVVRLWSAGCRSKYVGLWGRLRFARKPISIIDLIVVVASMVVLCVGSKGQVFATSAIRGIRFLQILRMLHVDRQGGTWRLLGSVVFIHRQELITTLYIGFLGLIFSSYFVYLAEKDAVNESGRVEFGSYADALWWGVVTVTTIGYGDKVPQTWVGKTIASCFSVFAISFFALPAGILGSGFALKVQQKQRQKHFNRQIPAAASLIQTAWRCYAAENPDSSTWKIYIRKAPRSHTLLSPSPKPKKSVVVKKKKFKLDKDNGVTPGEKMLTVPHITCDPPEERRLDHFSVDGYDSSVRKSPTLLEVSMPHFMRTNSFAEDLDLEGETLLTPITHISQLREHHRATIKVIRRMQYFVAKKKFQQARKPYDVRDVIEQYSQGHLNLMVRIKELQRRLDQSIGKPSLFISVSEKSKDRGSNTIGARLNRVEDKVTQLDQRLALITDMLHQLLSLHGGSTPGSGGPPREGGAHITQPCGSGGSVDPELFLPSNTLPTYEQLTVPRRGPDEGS
# Potassium voltage-gated channel subfamily KQT member 2 (Rattus norvegicus), sequence (O88943 whole entry, looked up): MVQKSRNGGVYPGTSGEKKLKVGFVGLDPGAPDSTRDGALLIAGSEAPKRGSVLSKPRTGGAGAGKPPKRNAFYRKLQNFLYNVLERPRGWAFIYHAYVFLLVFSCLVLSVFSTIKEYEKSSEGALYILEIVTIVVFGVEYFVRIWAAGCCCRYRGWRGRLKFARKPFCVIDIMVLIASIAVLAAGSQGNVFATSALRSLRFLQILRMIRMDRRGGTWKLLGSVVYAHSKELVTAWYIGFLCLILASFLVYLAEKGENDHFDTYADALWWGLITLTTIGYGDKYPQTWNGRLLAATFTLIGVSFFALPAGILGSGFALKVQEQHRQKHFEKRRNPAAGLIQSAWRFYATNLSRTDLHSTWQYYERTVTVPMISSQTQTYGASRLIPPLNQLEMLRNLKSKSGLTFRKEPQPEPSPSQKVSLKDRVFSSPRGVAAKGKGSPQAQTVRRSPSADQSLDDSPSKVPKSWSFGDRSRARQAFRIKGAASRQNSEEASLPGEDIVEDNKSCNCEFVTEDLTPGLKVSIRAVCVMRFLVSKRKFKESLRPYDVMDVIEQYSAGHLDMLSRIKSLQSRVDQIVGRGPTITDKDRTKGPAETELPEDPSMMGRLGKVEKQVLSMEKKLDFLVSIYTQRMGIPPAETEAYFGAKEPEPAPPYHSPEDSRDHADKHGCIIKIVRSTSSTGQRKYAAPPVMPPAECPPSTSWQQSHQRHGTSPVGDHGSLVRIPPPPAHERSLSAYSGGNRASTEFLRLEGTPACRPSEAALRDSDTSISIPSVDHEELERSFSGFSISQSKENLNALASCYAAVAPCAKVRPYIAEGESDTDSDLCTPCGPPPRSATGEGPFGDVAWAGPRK
SMILES,activation [1],potentiation [2],potentiation [3],outcome [4],outcome [1],outcome [2],outcome [3]
Cc1nc(NCc2cccnc2)c2c3c(sc2n1)CC(C)CC3 (stereo not given),299% (active),118% (active),352% (active),inactive,–,–,–
CCCCn1c(N)c(N(CC)C(=O)CSCc2c(C)noc2C)c(=O)[nH]c1=O,–,–,–,inactive,inactive,inactive,inactive
CCN(C(=O)COC(=O)c1ccccc1Nc1cccc(C)c1C)C1CCS(=O)(=O)C1 (stereo not given),–,–,–,inactive,inactive,inactive,inactive
O=C(NC(=S)N1CCCCCC1)c1ccc(Cl)cc1Cl,148% (active),–,158% (active),inactive,–,inactive,–
C=CCn1c(O)c(N=NC(=S)Nc2ccccc2F)c2ccccc21,352% (active),212% (active),416% (active),inactive,–,–,–
CC(Sc1nnnn1-c1ccc(O)cc1)C(=O)NC1CCCCC1C (stereo not given),–,–,–,inactive,inactive,inactive,inactive
CCCCNC(=S)NC(=O)c1ccc([N+](=O)[O-])cc1,168% (active),29% (active),190% (active),inactive,–,–,–
COc1ccc(C(=O)CC(=O)C(=O)Nc2ccccc2Cl)cc1,139% (active),25% (active),–,inactive,–,–,inactive
Cc1cc(SCNC(=O)c2ccccc2)ncn1,–,–,–,inactive,inactive,inactive,inactive
S=c1nc2ccccc2c2nc(-c3ccccc3)[nH]n12,–,–,–,inactive,inactive,inactive,inactive
COc1ccc2nc(NC(=S)NC(=O)c3ccco3)sc2c1,–,42% (active),175% (active),inactive,inactive,–,–
C=CCn1c(O)c(N=NC(=S)Nc2ccccc2F)c2cc(S(=O)(=O)N3CCOCC3)ccc21,–,26.5% (active),–,inactive,inactive,–,inactive
Cc1ccc(/C=C/C(=O)c2ccccc(=O)c2O)cc1C,174% (active),56.5% (active),276% (active),inactive,–,–,–
CSC(=S)N/N=C/c1ccc(N(C)C)cc1,–,–,–,inactive,inactive,inactive,inactive
CCCOc1ccc(Cc2nc(N)nc(N)n2)cc1,–,–,–,inactive,inactive,inactive,inactive
Cc1nn(-c2ccccc2)c(Cl)c1/C=N\NC(=O)c1cncc(Br)c1,–,–,–,inactive,inactive,inactive,inactive
CC(=O)N1N=C(c2ccccc2OC(=O)/C=C/c2ccccc2)CC1c1ccccc1 (stereo not given),–,–,–,inactive,inactive,inactive,inactive
CCOc1ccc2[nH]c(=O)c(CN(CCN3CCCC3)C(=S)Nc3ccccc3OCC)cc2c1,137% (active),–,164% (active),inactive,–,inactive,–
COc1ccc(-c2cc(C(=O)Nc3c(Cl)cc(Cl)cc3Cl)c3ccccc3n2)cc1OC,–,–,–,inactive,inactive,inactive,inactive
Cc1nn(-c2ccccc2)nc1C(=O)NNC(=O)c1cccc2ccccc12,–,53% (active),182% (active),inactive,inactive,–,–

SMILES,activation [1],potentiation [2],potentiation [3],outcome [4],outcome [1],outcome [2],outcome [3]
CC(C)(C)n1nnnc1C(c1cc2cc3c(cc2[nH]c1=O)OCCO3)N1CCSCC1 (stereo not given),–,–,–,inactive,inactive,inactive,inactive
Cc1ccc(SCc2[nH]nc3c2C(c2ccco2)C(C#N)=C(N)O3)cc1 (stereo not given),–,–,–,inactive,inactive,inactive,inactive
CCOC(=O)Cn1c(=N)n(CCOc2ccc(Br)cc2)c2ccccc21,–,–,–,inactive,inactive,inactive,inactive
CCOC(=O)c1c(NC(=O)C(C)N2CCN(C(=O)c3ccco3)CC2)sc2c1CCCC2 (stereo not given),–,53% (active),160% (active),inactive,inactive,–,–
CCOc1ccc(S(=O)(=O)N2CCCC(C(=O)NCCN3CCOCC3)C2)cc1Cl (stereo not given),260% (active),108% (active),250% (active),inactive,–,–,–
CCCOC(=S)NC(=O)c1sc2ccccc2c1Cl,294% (active),106% (active),274% (active),inactive,–,–,–
CCN(CC)CC(O)Cn1c2ccccc2c2ccccc21 (stereo not given),–,–,–,inactive,inactive,inactive,inactive
CC1CCCCN1S(=O)(=O)c1ccc(S(=O)(=O)N(CC(=O)Nc2ccccc2)Cc2cccs2)cc1 (stereo not given),–,–,–,inactive,inactive,inactive,inactive
O=C(NN=C1CCCCCC1)c1cc(-c2ccccc2)nc2ccccc12,–,–,–,inactive,inactive,inactive,inactive
COc1ccc(C2c3ccc4ccccc4c3Oc3ncn(CCCO)c(=N)c32)cc1 (stereo not given),–,–,–,inactive,inactive,inactive,inactive
COC(=O)c1c(NC(=S)Nc2ccccc2Cl)sc(C)c1C,–,–,–,inactive,inactive,inactive,inactive
CN(C)CCCn1c(=O)n(C2CCCCC2)c(=O)c2c3c(sc21)CCCCC3,167% (active),224% (active),154% (active),inactive,–,–,–
CCOc1ccc2nc(Nc3nc4ccc(NC(C)=O)cc4s3)sc2c1,–,–,–,inactive,inactive,inactive,inactive
CCC1CCCCN1C(=S)NC(=O)c1ccc([N+](=O)[O-])cc1 (stereo not given),244% (active),92.5% (active),280% (active),inactive,–,–,–
O=C(c1ccc(Cl)cc1)c1c[nH]c(C(=O)C(Cl)(Cl)Cl)c1,–,–,–,inactive,inactive,inactive,inactive
CCCCCCCCCCCCN1[C@@H](CC(=O)O)c2cc(F)ccc2S1(=O)=O,230% (active),76% (active),190% (active),inactive,–,–,–
O=c1c2ccccc2nc(-c2cccc(Cl)c2)n1O,358% (active),100% (active),327% (active),inactive,–,–,–
O=C(c1cccc(-c2ccccc2F)c1)N1CC[C@@H](N2CCC(O)CC2)[C@H](O)C1,–,–,–,inactive,inactive,inactive,inactive
COc1cc(CNCc2ccccn2)ccc1OCc1c(Cl)cccc1Cl,–,–,–,inactive,inactive,inactive,inactive
Cn1c(=O)c2c(SC3CCCC3)nc(C3CC3)nc2n(C)c1=O,–,–,–,inactive,inactive,inactive,inactive

SMILES,activation [1],potentiation [2],potentiation [3],outcome [4],outcome [1],outcome [2],outcome [3]
Cc1cccc(/C=C/C(=O)c2cc(Br)ccc(=O)c2O)c1,170% (active),90% (active),254% (active),inactive,–,–,–
CC(C)N(Cc1ccccc1)C(=S)NC(=O)C1(C)CC1(Cl)Cl (stereo not given),357% (active),138% (active),354% (active),inactive,–,–,–
CCN(C(=O)COC(=O)C(Cc1ccccc1)N1C(=O)c2ccccc2C1=O)C1CCS(=O)(=O)C1 (stereo not given),–,–,–,inactive,inactive,inactive,inactive
S=c1[nH]nc(-c2ccco2)n1/N=C/c1ccc(Cl)cc1Cl,174% (active),48% (active),173% (active),inactive,–,–,–
Cc1ccc(C(=O)COC(=O)COc2ccccc2C)cc1,–,–,–,inactive,inactive,inactive,inactive
CCCN(CCC)CCNC(=O)Cn1cnc2sc(C)c(S(=O)(=O)N3CCOCC3)c2c1=O,–,–,–,inactive,inactive,inactive,inactive
CCOC(=O)Cn1nc(-c2ccc(F)cc2)cc(Cc2ccccc2)c1=O,–,–,–,inactive,inactive,inactive,inactive
CCOC(=O)C1(CC2CCCCO2)CCN(Cc2cc3ccccc3[nH]2)CC1 (stereo not given),–,–,–,inactive,inactive,inactive,inactive
Cc1ccc2nc(NC(=S)NC(=O)c3ccco3)sc2c1,360% (active),138% (active),325% (active),inactive,–,–,–
CCOC(=O)c1ccccc1N1C(=O)CSC1=S,–,–,–,inactive,inactive,inactive,inactive
CSc1nc2sc3c(c2c(=S)[nH]1)CC(C)(C)OC3,528% (active),298% (active),652% (active),inactive,–,–,–
Cc1ccc(Cn2c(SCC(=O)N3CC(=O)Nc4ccccc43)nc3ccccc3c2=O)cc1,–,–,–,inactive,inactive,inactive,inactive
O=C1Nc2cc(C(=O)NCCCN3CCOCC3)ccc2S/C1=C/c1cccc(Cl)c1,–,–,–,inactive,inactive,inactive,inactive
CC(=O)NC(NC(C)=O)c1ccc(N(C)C)cc1,–,–,–,inactive,inactive,inactive,inactive
CCCCCCCC/C=C\CCCCCCCC(=O)O,143% (active),51% (active),–,inactive,–,–,inactive
O=C1OC(c2ccc(F)cc2)=N/C1=C\c1ccc(Br)o1,228% (active),80.5% (active),266% (active),inactive,–,–,–
COC(=O)c1c(N2C(=O)CC(Sc3ncccc3C(=O)O)C2=O)sc(C)c1C (stereo not given),–,–,–,inactive,inactive,inactive,inactive
O=C(/C=C/c1ccccc1)C1C(=O)c2ccccc2C1=O,–,25.5% (active),146% (active),inactive,inactive,–,–
O=C(COC(=O)c1ccccc1)Nc1ccccc1N1CCOCC1,–,–,–,inactive,inactive,inactive,inactive
Cc1ccc(C)c(N2CCN(C(=O)CCS(=O)(=O)c3ccc4c(c3)NC(=O)CO4)CC2)c1,–,–,–,inactive,inactive,inactive,inactive
